Assay results taken from ChEMBL document CHEMBL3286354, “9- and 11-Substituted 4-azapaullones are potent and selective inhibitors of African trypanosoma” (Eur J Med Chem, 2014).

Key:
[1] = target: T1, Trypanothione synthetase (Trypanosoma brucei brucei) (UniProt Q86MC2); assay: Inhibition of Trypanosoma brucei brucei trypanothione synthetase assessed as residual activity at 30 uM after 15 mins incubation by Biomol Green phosphate release absorbance assay
T1 sequence (whole entry): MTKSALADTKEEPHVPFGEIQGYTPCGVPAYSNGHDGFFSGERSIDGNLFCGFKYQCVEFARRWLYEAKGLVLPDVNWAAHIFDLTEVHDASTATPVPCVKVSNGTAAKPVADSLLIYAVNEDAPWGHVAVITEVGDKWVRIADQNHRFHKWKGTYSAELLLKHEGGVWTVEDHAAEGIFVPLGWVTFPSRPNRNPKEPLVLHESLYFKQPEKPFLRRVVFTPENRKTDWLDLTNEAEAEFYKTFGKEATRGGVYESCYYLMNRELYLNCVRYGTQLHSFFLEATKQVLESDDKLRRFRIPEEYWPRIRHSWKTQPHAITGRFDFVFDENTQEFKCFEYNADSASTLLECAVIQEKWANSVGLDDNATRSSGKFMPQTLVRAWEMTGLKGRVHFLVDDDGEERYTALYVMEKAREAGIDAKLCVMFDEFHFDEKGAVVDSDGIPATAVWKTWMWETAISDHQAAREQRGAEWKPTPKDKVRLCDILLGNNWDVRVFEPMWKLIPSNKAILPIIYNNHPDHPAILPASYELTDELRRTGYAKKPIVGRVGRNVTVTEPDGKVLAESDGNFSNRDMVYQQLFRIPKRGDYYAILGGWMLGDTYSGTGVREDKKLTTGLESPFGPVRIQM

[2] = test system: Trypanosoma brucei brucei; assay: Antitrypanosomal activity against Trypanosoma brucei brucei 427 assessed as viability at 5 uM after 24 hrs by Flow cytometry relative to control; format: functional
In short: (§1)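 Single-concentration primary screen on infective T. b. brucei 427, seeded at 5×10^5 cells/mL in HMI-9/10% FBS, 37 °C, 5% CO2, for 24 h. Live cells were counted by flow cytometry with propidium iodide gating over a fixed 60 s acquisition. % viability is relative to the DMSO proliferation control. Triplicates; error as 2 SD.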

[3] = Toxicity in mouse macrophages at 26 uM after 24 hrs by xCELLingence assay relative to control; format: cell-based; conditions: macrophage
In short: (§2)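 Mouse bone marrow-derived macrophages were seeded at 7.5×10^4 per well in DMEM with 2 mM L-glutamine and 10% heat-inactivated FCS for 24 h. They were then exposed for 24 h to each compound at its highest soluble concentration. Impedance (cell index) was read every 30 min. % toxicity = 100 − (cell index compound / cell index medium × 100).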

[4] = Inhibition of pig brain CK1 delta/epsilon using CKS peptide substrate; design: species or system Sus scrofa
In short: (§3)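 Radiometric kinase assays in buffer A (10 mM MgCl2, 1 mM EGTA, 1 mM DTT, 25 mM Tris-HCl pH 7.5, heparin) or buffer B, with ATP, 30 min at 30 °C. Products were captured on P81 phosphocellulose, washed in 1% phosphoric acid and scintillation counted. Activity is % of the uninhibited control. Substrates: histone H1 for CDK2/CDK5 (BSA added for CDK5), CDK7/9-Tide for CDK9, RS peptide for DYRK1A/CLK1, GS-1 for GSK-3, CKS peptide for CK1.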

[5] = target: Cyclin-dependent kinase 2/cyclin E1 (Homo sapiens, UniProt P24941); assay: Inhibition of human recombinant CDK2/cyclin E; format: protein-complex assay
In short: as §3

[6] = target: Dual specificity tyrosine-phosphorylation-regulated kinase 1A (Homo sapiens, UniProt Q13627); assay: Inhibition of human recombinant DYRK1A
In short: as §3

[7] = target: Cyclin-dependent kinase 5/CDK5 activator 1 (Homo sapiens, UniProt Q00535); assay: Inhibition of human recombinant CDK5/p25; format: protein-complex assay
Chain of Cyclin-dependent kinase 5/CDK5 activator 1 (Q00535 whole entry): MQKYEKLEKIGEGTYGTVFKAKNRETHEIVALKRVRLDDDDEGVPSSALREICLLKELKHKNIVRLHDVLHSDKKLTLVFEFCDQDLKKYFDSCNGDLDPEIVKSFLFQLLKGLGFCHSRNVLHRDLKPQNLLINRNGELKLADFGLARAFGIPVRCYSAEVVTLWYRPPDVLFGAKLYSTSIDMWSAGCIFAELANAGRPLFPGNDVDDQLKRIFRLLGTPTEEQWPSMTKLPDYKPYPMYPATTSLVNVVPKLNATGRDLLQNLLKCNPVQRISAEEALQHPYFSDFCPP
Chain of Cyclin-dependent kinase 5/CDK5 activator 1 (Q15078 whole entry, further chain): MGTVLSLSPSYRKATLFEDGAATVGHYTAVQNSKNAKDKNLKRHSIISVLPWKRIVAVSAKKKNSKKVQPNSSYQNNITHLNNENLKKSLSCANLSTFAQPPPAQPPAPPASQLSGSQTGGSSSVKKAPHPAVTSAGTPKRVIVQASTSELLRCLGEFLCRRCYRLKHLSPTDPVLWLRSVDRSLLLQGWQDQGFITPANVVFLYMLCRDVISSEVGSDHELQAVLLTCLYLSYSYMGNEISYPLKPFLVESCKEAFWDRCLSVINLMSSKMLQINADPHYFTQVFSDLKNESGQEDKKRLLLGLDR
In short: as §3

[8] = test system: Trypanosoma brucei brucei; assay: Antitrypanosomal activity against Trypanosoma brucei brucei 427 assessed as viability after 24 hrs by Flow cytometry; format: functional, organism-based; conditions: Trypanosoma brucei, 427, 24 h
In short: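 Infective bloodstream T. b. brucei 427 (cell line 449 carrying a redox biosensor) in HMI-9 with 10% FBS at 37 °C, 5% CO2. Cells were seeded at 5×10^5 cells/mL with two-fold serial dilutions from DMSO stocks and incubated 24 h. Viability was by propidium iodide exclusion flow cytometry. EC50 came from a sigmoidal Boltzmann fit or non-linear extrapolation, with error as 2 SD.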

CDK9/cyclin T1 = CDK9/cyclin T1 (Homo sapiens, UniProt P50750); assay: Inhibition of human recombinant CDK9/cyclin T; format: protein-complex assay
Chain of CDK9/cyclin T1 (O60563 whole entry): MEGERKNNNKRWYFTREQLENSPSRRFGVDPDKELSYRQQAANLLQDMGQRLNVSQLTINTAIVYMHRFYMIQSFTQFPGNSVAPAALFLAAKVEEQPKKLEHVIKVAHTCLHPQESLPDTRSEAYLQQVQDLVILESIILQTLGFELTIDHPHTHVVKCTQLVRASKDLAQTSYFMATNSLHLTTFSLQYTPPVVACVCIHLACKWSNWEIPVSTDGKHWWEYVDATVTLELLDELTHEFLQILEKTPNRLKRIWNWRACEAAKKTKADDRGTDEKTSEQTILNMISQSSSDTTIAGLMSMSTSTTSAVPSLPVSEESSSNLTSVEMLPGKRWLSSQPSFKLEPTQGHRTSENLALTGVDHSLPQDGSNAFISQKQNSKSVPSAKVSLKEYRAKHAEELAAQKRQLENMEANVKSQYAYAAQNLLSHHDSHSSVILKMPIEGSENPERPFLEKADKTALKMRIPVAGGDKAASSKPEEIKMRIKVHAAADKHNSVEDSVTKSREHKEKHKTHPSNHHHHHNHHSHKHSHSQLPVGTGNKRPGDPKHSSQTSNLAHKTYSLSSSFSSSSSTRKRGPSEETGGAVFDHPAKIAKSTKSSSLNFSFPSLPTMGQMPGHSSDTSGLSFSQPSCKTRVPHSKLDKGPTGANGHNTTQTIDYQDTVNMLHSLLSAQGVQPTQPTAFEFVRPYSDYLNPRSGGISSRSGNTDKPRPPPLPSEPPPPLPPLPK
Chain of CDK9/cyclin T1 (P50750 whole entry): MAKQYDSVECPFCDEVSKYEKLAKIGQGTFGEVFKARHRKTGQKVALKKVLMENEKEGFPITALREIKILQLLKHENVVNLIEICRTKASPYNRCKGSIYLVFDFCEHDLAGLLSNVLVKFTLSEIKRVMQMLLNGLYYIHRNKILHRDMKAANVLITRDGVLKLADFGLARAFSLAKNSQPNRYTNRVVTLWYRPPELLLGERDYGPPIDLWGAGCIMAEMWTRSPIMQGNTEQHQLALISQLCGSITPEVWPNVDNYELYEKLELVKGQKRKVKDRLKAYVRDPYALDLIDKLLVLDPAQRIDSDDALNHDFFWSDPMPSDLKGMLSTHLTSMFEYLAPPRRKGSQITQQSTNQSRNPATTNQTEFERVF
In short: as §3

[9] = Inhibition of starfish CDK1/cyclinB using histone H1 substrate
[10] = target: Dual specificity protein kinase CLK1 (Mus musculus, UniProt P22518); assay: Inhibition of mouse recombinant CLK1
Chain of Dual specificity protein kinase CLK1 (P22518 whole entry): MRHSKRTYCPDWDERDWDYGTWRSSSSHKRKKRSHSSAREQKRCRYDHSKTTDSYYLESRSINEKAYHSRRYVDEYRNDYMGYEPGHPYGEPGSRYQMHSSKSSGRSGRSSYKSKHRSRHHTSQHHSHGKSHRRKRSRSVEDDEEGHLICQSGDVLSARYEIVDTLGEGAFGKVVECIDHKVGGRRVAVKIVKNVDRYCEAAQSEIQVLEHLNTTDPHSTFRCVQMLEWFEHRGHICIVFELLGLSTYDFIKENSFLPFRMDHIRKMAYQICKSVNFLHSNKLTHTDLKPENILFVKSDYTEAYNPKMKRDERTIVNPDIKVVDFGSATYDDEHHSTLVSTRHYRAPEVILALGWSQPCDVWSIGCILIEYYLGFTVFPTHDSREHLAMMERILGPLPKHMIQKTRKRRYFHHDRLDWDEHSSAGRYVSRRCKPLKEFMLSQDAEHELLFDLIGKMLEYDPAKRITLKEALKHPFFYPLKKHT
In short: as §3

[11] = target: Glycogen synthase kinase-3 (Sus scrofa, UniProt B2LUN4+I6LNT8); assay: Inhibition of pig brain GSK-3alpha/beta using GS-1 peptide substrate
In short: as §3

[12] = Toxicity in mouse macrophages at 12 uM after 24 hrs by xCELLingence assay relative to control; format: cell-based; conditions: macrophage
In short: as §2

[13] = test system: Trypanosoma brucei brucei; assay: Antitrypanosomal activity against Trypanosoma brucei brucei 427 assessed as viability at 30 uM after 24 hrs by Flow cytometry relative to control; format: functional
In short: as §1

[14] = Toxicity in mouse macrophages at 48 uM after 24 hrs by xCELLingence assay relative to control; format: cell-based; conditions: macrophage
In short: as §2

[15] = Toxicity in mouse macrophages at 56 uM after 24 hrs by xCELLingence assay relative to control; format: cell-based; conditions: macrophage
In short: as §2

[16] = Toxicity in mouse macrophages at 54 uM after 24 hrs by xCELLingence assay relative to control; format: cell-based; conditions: macrophage
In short: as §2

[17] = Toxicity in mouse macrophages at 58 uM after 24 hrs by xCELLingence assay relative to control; format: cell-based; conditions: macrophage
In short: as §2

[18] = Toxicity in mouse macrophages at 29 uM after 24 hrs by xCELLingence assay relative to control; format: cell-based; conditions: macrophage
In short: as §2

[19] = Toxicity in mouse macrophages at 60 uM after 24 hrs by xCELLingence assay relative to control; format: cell-based; conditions: macrophage
In short: as §2

[20] = Toxicity in mouse macrophages at 10 uM after 24 hrs by xCELLingence assay relative to control; format: cell-based; conditions: macrophage
In short: as §2

[21] = Toxicity in mouse macrophages at 5 uM after 24 hrs by xCELLingence assay relative to control; format: cell-based; conditions: macrophage
In short: as §2

[22] = Toxicity in mouse macrophages at 24 uM after 24 hrs by xCELLingence assay relative to control; format: cell-based; conditions: macrophage
In short: as §2

[23] = Toxicity in mouse macrophages at 59 uM after 24 hrs by xCELLingence assay relative to control; format: cell-based; conditions: macrophage
In short: as §2

SMILES: O=C1Cc2c([nH]c3ccc(/C=C/C(=O)c4ccccc4)cc23)-c2cccnc2N1
- Activity [1]: 61.9%
- Activity [2]: 54%
- Activity [3]: 7.6%

SMILES: O=C1Cc2c([nH]c3c(/C=C/C(=O)c4ccccc4)cccc23)-c2cccnc2N1
- Activity [1]: 91.1%
- Activity [2]: < 10%
- IC50 [4]: > 10 µM
- IC50 [5]: > 10 µM
- IC50 [6]: > 10 µM
- Activity [3]: 28.3%
- IC50 [7]: > 10 µM
- EC50 [8]: 0.18 µM
- IC50 (CDK9/cyclin T1): > 10 µM
- IC50 [9]: > 10 µM
- IC50 [10]: > 10 µM
- IC50 [11]: > 10 µM

SMILES: COc1ccc(C(=O)/C=C/c2ccc3[nH]c4c(c3c2)CC(=O)Nc2ncccc2-4)cc1
- Activity [1]: 77.6%
- Activity [2]: 44.5%
- Activity [12]: 20.3%

SMILES: COc1ccc(C(=O)/C=C/c2cccc3c4c([nH]c23)-c2cccnc2NC(=O)C4)cc1
- Activity [1]: 80.4%
- Activity [13]: 79.9%
- Activity [14]: 16.5%

SMILES: CCN(CC)C(=O)/C=C/c1cccc2c3c([nH]c12)-c1cccnc1NC(=O)C3
- Activity [1]: 102%
- Activity [15]: < 0%
- Activity [13]: 81.6%

SMILES: O=C1Cc2c([nH]c3ccc(/C=C/C(=O)c4ccco4)cc23)-c2cccnc2N1
- Activity [1]: 90.2%
- Activity [13]: 21.9%
- Activity [16]: 17.6%

SMILES: O=C(/C=C/c1ccc2[nH]c3c(c2c1)CC(=O)Nc1ncccc1-3)Nc1ccccc1
- Activity [17]: < 0%
- Activity [1]: 68.1%
- Activity [2]: < 10%
- EC50 [8]: 2.5 µM

SMILES: O=C(/C=C/c1ccc2[nH]c3c(c2c1)CC(=O)Nc1ncccc1-3)NCc1ccccc1
- Activity [1]: 67.5%
- Activity [2]: 12.1%
- Activity [18]: < 0%

SMILES: O=C(/C=C/c1cccc2c3c([nH]c12)-c1cccnc1NC(=O)C3)Nc1ccccc1
- Activity [1]: 94.6%
- Activity [2]: < 10%
- IC50 [4]: 0.49 µM
- IC50 [5]: > 10 µM
- Activity [19]: 74.7%
- IC50 [6]: > 10 µM
- IC50 [7]: > 10 µM
- EC50 [8]: 0.12 µM
- IC50 (CDK9/cyclin T1): > 10 µM
- IC50 [9]: > 10 µM
- IC50 [10]: > 10 µM
- IC50 [11]: > 10 µM

SMILES: O=C1Cc2c([nH]c3ccc(I)cc23)-c2cccnc2N1
- Activity [1]: 96.7%
- Activity [13]: 72.1%
- Activity [20]: 12.3%

SMILES: O=C1Cc2c([nH]c3c(I)cccc23)-c2cccnc2N1
- Activity [1]: 112%
- Activity [13]: 61.3%
- Activity [21]: 4.4%

SMILES: O=C(/C=C/c1cccc2c3c([nH]c12)-c1cccnc1NC(=O)C3)NCc1ccccc1
- Activity [1]: 81.8%
- Activity [2]: < 10%
- Activity [22]: 4.16%
- EC50 [8]: 0.45 µM

SMILES: CCN(CC)C(=O)/C=C/c1ccc2[nH]c3c(c2c1)CC(=O)Nc1ncccc1-3
- Activity [1]: 91.5%
- Activity [23]: < 0%
- Activity [13]: 22.1%

SMILES: O=C1Cc2c([nH]c3c(/C=C/C(=O)c4ccc(Cl)cc4)cccc23)-c2cccnc2N1
- Activity [1]: 73.2%
- Activity [2]: 74.6%
- Activity [12]: 9.2%

SMILES: O=C1Cc2c([nH]c3ccc(/C=C/C(=O)c4ccc(Cl)cc4)cc23)-c2cccnc2N1
- Activity [1]: 79.8%
- Activity [2]: 38.4%
- Activity [14]: 4.73%
